The record followed here is ChEMBL document CHEMBL1121898, “Potential antiestrogens. Synthesis and evaluation of mammary tumor inhibiting activity of 1,2-dialkyl-1,2-bis(3'-hydroxyphenyl)ethanes” (1981).

Calls of active or inactive are those of the source.

Assay [1] is filed under the species Rattus norvegicus. Nature of the assay: Complete remission of DMBA-induced hormone-dependent mammary carcinoma tumors in rats at 2.25 mg. In kind it is functional. In short, it runs like this:
(§1)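 Female SD rats bearing DMBA-induced, hormone-dependent mammary adenocarcinoma, with at least one tumor >140 mm², were grouped in tens. Dosing was sc per kg body weight: a single dose daily Monday–Thursday and a double dose Friday. Ovariectomy served as the comparison arm. Complete remission was defined as a tumor no longer palpable. Body weight and tumor area changes were also recorded.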

Assay [2] addresses T1, Estrogen receptor (Mus musculus) (UniProt O08537+P19785). Briefly: Estrogenic activity in uterotrophic test in mice at 9 ug. It counts as functional. In short, it runs like this: (§2)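 Immature (20-day-old) female NMRI mice, 14.5 ± 1.2 g, randomized into groups of 10. Given the test compound sc daily for 3 days in 0.1 mL olive oil. Uteri removed 24 h after the last injection; uterine weight taken as the read-out, means ± SD. Dose in μg.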

The target of assay [3] is T1, Estrogen receptor (Mus musculus). Briefly: Estrogenic activity in uterotrophic test in mice at 90 ug. In kind it is functional. Put shortly: as §2
Assay [4] has the same target. Nature of the assay: Estrogenic activity in uterotrophic test in mice at 0 ug. It counts as functional. In short, it runs like this: (§3)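 Uterine growth stimulation in immature female NMRI mice, 20 days old (14.5 ± 1.2 g), 10 per group. Test compound in 0.1 mL olive oil was given sc daily for 3 days. Uteri were excised 24 h after the final injection and weighed. Effect is reported as mean ± SD.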

The subject of the next assay is MCF7. Nature of the assay: Inhibition of estrogen receptor positive MCF-7 cell proliferation as cell number after 10 days at 10e-7 M and 10e-7 M 17-beta-estradiol. In kind it is functional, Homo sapiens. Put shortly:
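MCF-7 cells were grown in McCoy's 5a medium with fetal bovine serum stripped by DCC (0.5 h, 45 °C). Compounds were dissolved in ethanol (final ≤0.5%) and diluted in complete medium. Cells were seeded at 5×10^4 cells/plate. On day 10, three replicate plates per group were counted by Coulter counter, three counts per plate. Percent T/C = test/control. In a retest, compounds were given at 10^-7 M with 17β-estradiol at 10^-7 or 10^-8 M.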

Assay [5] is filed under the species Rattus norvegicus. Nature of the assay: Partial remission of DMBA-induced hormone-dependent mammary carcinoma tumors in rats at 4.5 mg. It counts as functional. In short, it runs like this: (§4)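 DMBA-induced, hormone-dependent mammary adenocarcinoma in SD rats. Rats bearing at least one tumor >140 mm² were placed in groups of ten. Compound was given sc as a single dose (mg/kg) daily Monday–Thursday and a double dose on Friday. Tumors were counted at the start and as new tumors; responses were scored as complete remission (not palpable), partial remission (≥50% reduction), no change or progression. Tumor area and body weight were recorded as % change.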

The species entered for assay [6] is Rattus norvegicus. Briefly: Percent change in DMBA-induced hormone-dependent mammary carcinoma tumor area at 2.25 mg after 28 days. It counts as functional. In short, it runs like this: as §4
For assay [7], the target named is T1, Estrogen receptor (Mus musculus). Nature of the assay: Estrogenic activity in uterotrophic test in mice at 3 ug. It counts as functional. In short, it runs like this: as §3
For assay [8], the species on record is Rattus norvegicus. Briefly: Percent change in DMBA-induced hormone-dependent mammary carcinoma tumor area in ovariectomised rats after 28 days. In kind it is functional. Put shortly: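 DMBA-induced, hormone-dependent mammary adenocarcinoma in SD rats, with ovariectomy as the treatment. Rats bearing at least one tumor >140 mm² were placed in groups of ten. Tumors were counted at the start and as new tumors. Responses were scored as complete remission, partial remission (≥50% size reduction), no change or progression, with % change in tumor area and body weight.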

The species named for assay [9] is Rattus norvegicus. Briefly: Partial remission of DMBA-induced hormone-dependent mammary carcinoma tumors in rats at 9 mg. It counts as functional. Put shortly:
as §4

For assay [10], the target named is T1, Estrogen receptor (Mus musculus). Briefly: Antiestrogenic activity in uterotrophic test in mice at 0 ug. It counts as functional. Put shortly: (§5)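 Immature female NMRI mice, 20 days old (14.5 ± 1.2 g), randomly grouped 10 per group. Each received a daily sc injection for 3 days of 0.1 mL olive oil solution containing test compound, together with estrone to stimulate uterine growth. Uteri were removed 24 h after the last injection and weighed. Results are reported as % inhibition of the estrone-stimulated uterine weight gain, mean ± SD.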

The species named for assay [11] is Mus musculus. Briefly: Vaginal cornification test in mice at 0.1 ug; predominant cellular component leucocytes (diestrus). It counts as functional, organism-based.
The species named for assay [12] is Rattus norvegicus. Nature of the assay: Complete remission of DMBA-induced hormone-dependent mammary carcinoma tumors in rats at 4.5 mg. It counts as functional. Put shortly: as §1
For assay [13], the species on record is Rattus norvegicus. Nature of the assay: Percent change in DMBA-induced hormone-dependent mammary carcinoma tumor area at 4.5 mg after 28 days. It counts as functional. Put shortly:
as §4

The species named for assay [14] is Rattus norvegicus. Nature of the assay: Percent unchanged tumor size of DMBA-induced hormone-dependent mammary carcinoma tumors in rats at 9 mg. In kind it is functional.
The species named for assay [15] is Rattus norvegicus. Briefly: Partial remission of DMBA-induced hormone-dependent mammary carcinoma tumors in rats at 2.25 mg. In kind it is functional. In short, it runs like this:
as §4

The species entered for assay [16] is Rattus norvegicus. Briefly: Final number of DMBA-induced hormone-dependent mammary carcinoma tumors in rats at 4 mg. It counts as functional. Put shortly: (§6)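 Sprague-Dawley rats carrying DMBA-induced, hormone-dependent mammary adenocarcinoma, at least one tumor >140 mm², were placed in groups of ten. Compounds were given sc, with doses in mg/kg: a single daily dose Monday to Thursday and a double dose on Friday. Ovariectomy served as a comparator group. New tumors arising during the test were counted.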

The target of assay [17] is T1, Estrogen receptor (Mus musculus). Nature of the assay: Antiestrogenic activity in uterotrophic test in mice at 0 ug (experiment 2). In kind it is functional. In short, it runs like this: as §5
The species entered for assay [18] is Rattus norvegicus. Nature of the assay: Percent unchanged tumor size of DMBA-induced hormone-dependent mammary carcinoma tumors in rats at 2 mg. In kind it is functional.
For assay [19], the species on record is Mus musculus. Briefly: Vaginal cornification test in mice at 5 ug; predominant cellular component leucocytes (diestrus). In kind it is functional, organism-based. Put shortly: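 Female NMRI mice (~15 g) were ovariectomized; castration was confirmed at 10 days by leucocyte smears. Mice were primed with estradiol 3-benzoate 0.2 μg, and only responders showing estrus were kept. Groups of three received sc test compound in 0.1 mL olive oil daily for 3 days. Saline vaginal smears were taken 6, 24, 30, 48 and 54 h after the last dose and scored by Allen-Doisy.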

The species named for assay [20] is Rattus norvegicus. Nature of the assay: Partial remission of DMBA-induced hormone-dependent mammary carcinoma tumors in rats at 4 mg. It counts as functional. In short, it runs like this:
as §4

Assay [21] has as its target T1, Estrogen receptor (Mus musculus). Briefly: Estrogenic activity in uterotrophic test in mice at 800 ug (experiment 2). In kind it is functional. In short, it runs like this:
as §2

Assay [22] shares this target. Briefly: Estrogenic activity in uterotrophic test in mice at 80 ug (experiment 2). In kind it is functional. In short, it runs like this:
as §2

Assay [23] is filed under the species Rattus norvegicus. Nature of the assay: Percent change in DMBA-induced hormone-dependent mammary carcinoma tumor area at 4 mg after 28 days. It counts as functional. In short, it runs like this: as §4
The target of assay [24] is T1, Estrogen receptor (Mus musculus). Nature of the assay: Antiestrogenic activity in uterotrophic test in mice at 500 ug (experiment 2). In kind it is functional. In short, it runs like this: as §5
The target is the same in assay [25]. Nature of the assay: Antiestrogenic activity in uterotrophic test in mice at 2.5 ug (experiment 1). In kind it is functional. Put shortly:
as §5

The species entered for assay [26] is Rattus norvegicus. Briefly: Percent change in body weight DMBA-induced hormone-dependent mammary carcinoma tumors in rats at 4 mg for 7 days. It counts as functional.
The species named for assay [27] is Mus musculus. Nature of the assay: Predominant components of vaginal smear at a compound concentration of 50 ug was determined using vaginal cornification test; leucocytes (</= 50%), nucleated and cornified, nucleated cellscharacteristic of antiestrogens. In kind it is functional, organism-based.
Assay [28] addresses T1, Estrogen receptor (Mus musculus). Nature of the assay: Estrogenic activity in uterotrophic test in mice at 8 ug (experiment 1). In kind it is functional. Put shortly: as §2
Assay [29] is filed under the species Rattus norvegicus. Nature of the assay: Final number of DMBA-induced hormone-dependent mammary carcinoma tumors in rats at 2 mg. In kind it is functional. In short, it runs like this: as §6
The species named for assay [30] is Rattus norvegicus. Nature of the assay: Progression of DMBA-induced hormone-dependent mammary carcinoma tumors in rats at 4 mg. It counts as functional.
The species named for assay [31] is Rattus norvegicus. Nature of the assay: Partial remission of DMBA-induced hormone-dependent mammary carcinoma tumors in rats at 1 mg. It counts as functional. In short, it runs like this: as §4
The species named for assay [32] is Mus musculus. Briefly: Vaginal cornification test in mice at 25 ug; predominant cellular component leucocytes (diestrus). In kind it is functional, organism-based.
Assay [33] is filed under the species Rattus norvegicus. Briefly: Percent change in DMBA-induced hormone-dependent mammary carcinoma tumor area at 1 mg after 28 days. It counts as functional. In short, it runs like this:
as §4

T1 sequence (O08537 whole entry, looked up): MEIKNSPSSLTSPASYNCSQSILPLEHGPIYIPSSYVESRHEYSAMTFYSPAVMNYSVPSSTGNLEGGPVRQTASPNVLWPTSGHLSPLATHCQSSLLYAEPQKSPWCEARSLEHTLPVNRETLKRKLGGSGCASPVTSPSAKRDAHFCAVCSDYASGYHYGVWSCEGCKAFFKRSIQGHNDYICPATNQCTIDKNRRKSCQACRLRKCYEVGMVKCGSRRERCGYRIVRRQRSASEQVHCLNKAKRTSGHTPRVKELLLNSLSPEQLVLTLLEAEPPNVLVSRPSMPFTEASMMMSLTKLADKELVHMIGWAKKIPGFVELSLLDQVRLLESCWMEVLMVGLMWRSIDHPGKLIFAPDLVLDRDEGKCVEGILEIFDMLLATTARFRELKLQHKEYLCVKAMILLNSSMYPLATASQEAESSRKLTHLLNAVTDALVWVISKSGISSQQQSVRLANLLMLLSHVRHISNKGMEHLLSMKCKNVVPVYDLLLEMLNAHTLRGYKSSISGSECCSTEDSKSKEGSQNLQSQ
T1 sequence (P19785 whole entry, looked up): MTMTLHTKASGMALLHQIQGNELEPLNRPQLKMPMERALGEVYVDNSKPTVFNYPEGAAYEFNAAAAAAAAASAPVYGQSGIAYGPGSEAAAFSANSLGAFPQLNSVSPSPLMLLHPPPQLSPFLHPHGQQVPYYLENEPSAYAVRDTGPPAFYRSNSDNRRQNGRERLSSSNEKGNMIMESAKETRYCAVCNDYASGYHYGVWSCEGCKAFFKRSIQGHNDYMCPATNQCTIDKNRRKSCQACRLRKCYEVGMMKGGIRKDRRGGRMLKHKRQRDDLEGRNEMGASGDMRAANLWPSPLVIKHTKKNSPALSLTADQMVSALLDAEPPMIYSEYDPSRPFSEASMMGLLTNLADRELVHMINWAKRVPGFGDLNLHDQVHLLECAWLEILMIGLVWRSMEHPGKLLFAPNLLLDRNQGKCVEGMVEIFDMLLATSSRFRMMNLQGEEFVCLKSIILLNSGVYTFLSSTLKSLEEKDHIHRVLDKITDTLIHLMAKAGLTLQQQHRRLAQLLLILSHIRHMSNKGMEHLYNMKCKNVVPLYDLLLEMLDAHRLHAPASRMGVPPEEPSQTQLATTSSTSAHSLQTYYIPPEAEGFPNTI

`CCCC(c1cccc(O)c1)C(CCC)c1cccc(O)c1` (centres undefined): the Tumors came out at 25% in the assay listed under Rattus norvegicus [1]; 14% in the assay filed under Rattus norvegicus [5]; 22% in the assay listed under Rattus norvegicus [9]; 23% in the assay filed under Rattus norvegicus [12]; 9% in the assay listed under Rattus norvegicus [14]; 8% in the assay listed under Rattus norvegicus [15]. The Effect in assay [2] was determined as 13.9; in [3] it was 17.6; in assay [4], 11.4; in [7], 13.6; in [10] it was 9.9. The compound also returned a Cell number with MCF7 of 5600. For the same compound, the figures for the Change in the assay listed under Rattus norvegicus [6], in the assay filed under Rattus norvegicus [8] and in the assay filed under Rattus norvegicus [13] were 271%, -99% and 109%, respectively. Moreover, the outcome in the assay listed under Mus musculus [11] was inactive.
In the case of `CCC(c1cccc(O)c1)C(CC)c1cccc(O)c1` (stereo in doubt; 20), the No. of tumors in the assay listed under Rattus norvegicus [16] was 11; in the assay listed under Rattus norvegicus [29] it was 23. Further, the Effect in assay [17] was found to be 10; in assay [21], 30.8; in assay [22], 30.5; in assay [24], 30.9; in assay [25], 29.5; in assay [28], 14.4. Further, the Tumors in the assay filed under Rattus norvegicus [18] was found to be 30%; in the assay filed under Rattus norvegicus [20], 25%; in the assay filed under Rattus norvegicus [30] it was 10%; in the assay listed under Rattus norvegicus [31] it was 15%. In addition, the outcome in the assay listed under Mus musculus [19] and in the assay filed under Mus musculus [32] was inactive. In addition, the Change was -75% in the assay filed under Rattus norvegicus [23], -5.3% in the assay filed under Rattus norvegicus [26] and 47% in the assay filed under Rattus norvegicus [33]. The Activity entry in the assay filed under Mus musculus [27] was “Weak activity”.
